Activity calls are given as the source filed them.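 How the source made its calls, unless noted: active means viability at or under a set limit in both replicates, limit being median viability minus 3 SD (cut at about 48% in these data, passing the limit was not always enough); inconclusive means at or under the limit in just one replicate; inactive means at or above the limit in both replicates.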

Assay [1] can be described thus: Her2 expression decrease, cell viability multiplex – SKBR3 breast tumor cells, AlphaScreen, ATP viability, primary screen (AID 461;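 active means Her2 level under about 52% in both replicate screens, with viability over 70% of control, limit read from the data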;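 on Her2 level: lower value means less Her2 protein in the cells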;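 on viability: percent of carrier control wells set as 100% viability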). The settings on record: SKBR3 Her2 protein level, 18-24 h, measured here: SKBR3 viability, ATP luminescence, at 10 µM.
The target of assay [2] is Receptor tyrosine-protein kinase erbB-2 (Homo sapiens) (UniProt P04626). The assay is described as above. To be noted: 18-24 h, at 10 µM, stronger effect = lower value.
A short description of assay [3]: reduced viability of SK-BR-3 breast cancer cells – cell-based, 24 h, human, pilot screen (AID 572;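 active means viability at or below 10% of carrier control in both of two separate runs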;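 further: compound exposure lasted between 18 and 24 h rather than exactly 24 h; 100% = carrier-treated control wells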). To be noted: SK-BR-3 viability, CellTiter-Glo luminescence, at 10 µM, stronger effect = lower value.
A short description of assay [4]: HUVEC growth inhibition – cell-based, human, primary screen (AID 575;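 active means viability at or below 30% in both replicate assays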;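 further: 100% = median of untreated cell wells with 0.1% DMSO on each plate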). To be noted: HUVEC proliferation, CellTiter-Glo luminescence, 72 h; at 10 µM; stronger effect = lower value. The essentials: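 Test system: primary human umbilical vein endothelial cells. Quantity: 1250 cells/well. Compound: single 10 µM dose, 0.1% DMSO, from 5x medium stock. Timing: 72 h treatment at 37 °C. Detection: ATP-based CellTiter-Glo luminescent read. Benchmarks: vehicle and MePR control wells. Format: 384-well plates coated with collagen.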

Assay [5] is described as follows: H69AR cell proliferation blockers – human, duplicate replicates, primary screen (AID 580).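 Further: 100% = mean luminescence of untreated wells and 0% = no signal.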 The settings on record: H69AR lung tumor cells viability, ATP luminescence, 72 h; at 10 µM; stronger effect = lower value.
A short description of assay [6]: MRP1 drug-resistance reversers in H69AR cells – cell-based, doxorubicin co-treatment, pilot screen (AID 601;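 active means viability loss from added drug above about 55%, and viability with drug at most 40%, in both replicates, limit read from the data, passing the limit was not always enough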). The settings on record: CellTiter-Glo, 72 h, at 10 µM; for differential viability (reversal): stronger effect = higher value.
Assay [7] can be described thus: yeast transport mutant growth inhibition pilot in 384-well plates, post-Golgi transport modulator project (AID 636; in the data active means inhibition above about 31%). To be noted: absorbance 615 nm, about 18 h, stronger effect = higher value.
Assay [8] in a line: growth suppression of yeast trafficking mutant, preliminary HTS, modulators of trafficking downstream of Golgi apparatus project, 1536-format plate, OD 615 nm (AID 637; in the data active means inhibition above about 30%). To be noted: yeast transport mutant growth, absorbance 615 nm, 18 h; stronger effect = higher value.
Where [9] appears, read: H69AR cells + 2 uM doxorubicin, measured here: viability with 2 uM doxorubicin, stronger effect = lower value.
[10] abbreviates: H69AR cells, compound alone cytotoxicity.

Chain of Receptor tyrosine-protein kinase erbB-2 (Homo sapiens) (P04626 whole entry, looked up): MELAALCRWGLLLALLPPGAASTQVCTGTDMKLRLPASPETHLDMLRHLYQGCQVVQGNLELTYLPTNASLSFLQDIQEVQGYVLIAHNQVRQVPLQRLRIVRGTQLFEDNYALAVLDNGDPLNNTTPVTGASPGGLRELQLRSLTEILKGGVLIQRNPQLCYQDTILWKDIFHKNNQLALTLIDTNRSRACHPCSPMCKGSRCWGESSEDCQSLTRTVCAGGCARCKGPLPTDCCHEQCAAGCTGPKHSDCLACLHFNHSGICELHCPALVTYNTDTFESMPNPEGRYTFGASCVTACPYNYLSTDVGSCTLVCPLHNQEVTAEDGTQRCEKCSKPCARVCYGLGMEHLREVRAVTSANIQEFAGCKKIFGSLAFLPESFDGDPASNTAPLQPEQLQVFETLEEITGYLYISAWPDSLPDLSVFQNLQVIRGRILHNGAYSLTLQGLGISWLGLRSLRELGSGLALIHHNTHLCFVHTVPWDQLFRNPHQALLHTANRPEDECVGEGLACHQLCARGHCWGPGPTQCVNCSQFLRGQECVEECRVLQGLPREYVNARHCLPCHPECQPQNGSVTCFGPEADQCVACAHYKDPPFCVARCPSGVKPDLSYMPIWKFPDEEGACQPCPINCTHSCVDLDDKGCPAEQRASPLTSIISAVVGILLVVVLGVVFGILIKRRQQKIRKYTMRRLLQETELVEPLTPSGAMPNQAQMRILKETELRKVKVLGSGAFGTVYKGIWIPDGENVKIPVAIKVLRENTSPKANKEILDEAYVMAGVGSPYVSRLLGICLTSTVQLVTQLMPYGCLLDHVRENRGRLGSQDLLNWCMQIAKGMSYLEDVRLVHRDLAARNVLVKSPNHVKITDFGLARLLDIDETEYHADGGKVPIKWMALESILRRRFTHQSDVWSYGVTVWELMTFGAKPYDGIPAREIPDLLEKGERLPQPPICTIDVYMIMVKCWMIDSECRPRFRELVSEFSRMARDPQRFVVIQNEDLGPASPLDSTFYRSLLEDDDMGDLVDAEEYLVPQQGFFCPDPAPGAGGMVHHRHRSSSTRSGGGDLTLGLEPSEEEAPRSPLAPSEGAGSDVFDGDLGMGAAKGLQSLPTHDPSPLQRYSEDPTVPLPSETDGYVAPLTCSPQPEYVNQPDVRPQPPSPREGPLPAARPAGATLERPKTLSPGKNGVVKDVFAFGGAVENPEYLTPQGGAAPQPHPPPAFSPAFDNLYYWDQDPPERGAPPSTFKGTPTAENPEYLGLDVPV

For the compound `Cc1nc(SCC#N)c2c(C)c(C)sc2n1`, the viability was 128% in assay [1]; 128% (inactive) in assay [3]; 98.6% (inactive) in assay [4]; 98.4% (inactive) in assay [5]; 88.6% in assay [6] (setting [9]); 98.4% in assay [6] (setting [10]). Besides, in assay [2], the Her2 level was 107% (inactive). In addition, the differential viability (reversal) in assay [6] (H69AR cells + 2 uM doxorubicin) was 9.83% (inactive). Also, the inhibition is -5.33% (inactive) in assay [7] and -0.65% (inactive) in assay [8].

Turning to `COc1ccc2oc(=O)c(C(=O)N3CCN(c4ccccc4F)CC3)cc2c1`, the viability in assay [1] is 97.5%; in assay [3] it was 97.5% (inactive); in assay [4] it was 108% (inactive); in assay [5], 88.1% (inactive); in assay [6] (setting [9]), 97.6%; in assay [6] (setting [10]), 88.1%. In addition, the Her2 level in assay [2] is 95.5% (inactive). Also, the differential viability (reversal) in assay [6] (H69AR cells + 2 uM doxorubicin) was -9.48% (inactive). In addition, the inhibition is -6.4% (inactive) in assay [7] and -3.65% (inactive) in assay [8].

`Cc1cc(NC(=O)CSc2nc3ccsc3c(=O)n2NC(=O)c2ccccc2)no1`: the viability in assay [1] is 94.5%; in assay [3], 94.5% (inactive); in assay [4] it was 93.9% (inactive); in assay [5], 97.1% (inactive); in assay [6] (setting [9]), 85.1%; in assay [6] (setting [10]), 97.1%. Also, in assay [2], the Her2 level is 100% (inactive). In assay [6] (H69AR cells + 2 uM doxorubicin), the differential viability (reversal) is 12% (inactive). Further, the inhibition in assay [7] is -0.93% (inactive); in assay [8], 13.8% (inactive).

Regarding `CCc1ccccc1NC(=O)CN(c1cccc(OC)c1)S(C)(=O)=O`, the viability in assay [1] is 112%; in assay [3], 112% (inactive); in assay [4] it was 110% (inactive); in assay [5], 100% (inactive); in assay [6] (setting [9]), 85.8%; in assay [6] (setting [10]), 100%. In assay [2], the Her2 level is 124% (inactive). Moreover, the differential viability (reversal) in assay [6] (H69AR cells + 2 uM doxorubicin) was 14.6% (inactive). For the same compound, the inhibition is -4% (inactive) in assay [7] and -7.74% (inactive) in assay [8].

As for `COC(=O)c1onc(C(=O)c2ccccc2)c1C(=O)OC`, the viability is 104% in assay [1]; 104% (inactive) in assay [3]; 98.8% (inactive) in assay [4]; 97.1% (inactive) in assay [5]; 84.4% in assay [6] (setting [9]); 97.1% in assay [6] (setting [10]). Also, in assay [2], the Her2 level is 89.5% (inactive). For the same compound, the differential viability (reversal) in assay [6] (H69AR cells + 2 uM doxorubicin) is 12.7% (inactive). Besides, the inhibition in assay [7] was -4.34% (inactive); in assay [8], 3.71% (inactive).

Consider `Oc1c(Cl)cc(Cl)cc1CNc1ccc(Br)cn1`, for which the viability in assay [1] was 100%; in assay [3] it was 100% (inactive); in assay [4] it was 74.8% (inactive); in assay [5], 93.2% (inactive); in assay [6] (setting [9]), 96.8%; in assay [6] (setting [10]), 93.2%. Further, the Her2 level in assay [2] was 88% (inactive). In assay [6] (H69AR cells + 2 uM doxorubicin), the differential viability (reversal) is -3.58% (inactive). In addition, the values for the inhibition in assay [7] and in assay [8] were 1.58% (inactive) and 13.4% (inactive), respectively.

As for `CC(C)(C)C(=O)/C=C(\N)c1ccccn1`, the viability in assay [1] was 102%; in assay [3], 102% (inactive); in assay [4] it was 119% (inactive); in assay [5], 100% (inactive); in assay [6] (setting [9]), 97.8%; in assay [6] (setting [10]), 100%. In addition, the Her2 level in assay [2] was 94.5% (inactive). Moreover, in assay [6] (H69AR cells + 2 uM doxorubicin), the differential viability (reversal) was 2.67% (inactive). Besides, the figures for the inhibition in assay [7] and in assay [8] were -1.04% (inactive) and -4.92% (inactive), respectively.

`Cc1cc(C(=O)CSc2nc3ccccc3[nH]2)c(C)n1C`: the viability is 100% in assay [1]; 100% (inactive) in assay [3]; 120% (inactive) in assay [4]; 94.4% (inactive) in assay [5]; 81.6% in assay [6] (setting [9]); 94.4% in assay [6] (setting [10]). In addition, the Her2 level in assay [2] is 86% (inactive). In assay [6] (H69AR cells + 2 uM doxorubicin), the differential viability (reversal) was 12.8% (inactive). Also, the inhibition in assay [7] is -4.93% (inactive); in assay [8] it was -8.36% (inactive).

In the case of `COc1ccc(/C(O)=C2/C(=O)C(=O)N(CCN(C)C)C2c2ccccn2)cc1OC` (stereo not given), the viability in assay [1] is 92.5%; in assay [3], 92.5% (inactive); in assay [4], 103% (inactive); in assay [5], 91.5% (inactive); in assay [6] (setting [9]), 88.3%; in assay [6] (setting [10]) it was 91.5%. Further, the Her2 level in assay [2] was 91.5% (inactive). The differential viability (reversal) in assay [6] (H69AR cells + 2 uM doxorubicin) is 3.17% (inactive). Besides, the inhibition in assay [7] was -4.19% (inactive); in assay [8] it was -6.19% (inactive).

With `C#CCN1C(=O)C(O)(CC(=O)c2cccc(OC)c2)c2ccccc21` (stereo not given), the viability was 100% in assay [1]; 100% (inactive) in assay [3]; 93.3% (inactive) in assay [4]; 21.7% (active) in assay [5]; 38.3% in assay [6] (setting [9]); 21.7% in assay [6] (setting [10]). Besides, the Her2 level in assay [2] is 84% (inactive). Further, the differential viability (reversal) in assay [6] (H69AR cells + 2 uM doxorubicin) was -16.6% (inactive). In addition, the inhibition in assay [7] is -7.03% (inactive); in assay [8], 1.67% (inactive).

In the case of `Cc1ccc(CCNC(=O)Cn2cccc2)cc1`, the viability in assay [1] is 112%; in assay [3] it was 112% (inactive); in assay [4], 110% (inactive); in assay [5], 99.5% (inactive); in assay [6] (setting [9]), 94%; in assay [6] (setting [10]), 99.5%. For the same compound, the Her2 level in assay [2] was 98% (inactive). Besides, the differential viability (reversal) in assay [6] (H69AR cells + 2 uM doxorubicin) is 5.51% (inactive). Also, the inhibition is -4.73% (inactive) in assay [7] and 0.67% (inactive) in assay [8].

As to `Cc1ccsc1C1C2=C(CCCC2=O)Nc2ncnn21` (stereo not given), the viability in assay [1] was 86%; in assay [3] it was 86% (inactive); in assay [4] it was 98% (inactive); in assay [5], 92.6% (inactive); in assay [6] (setting [9]), 99.7%; in assay [6] (setting [10]), 92.6%. For the same compound, the Her2 level in assay [2] is 100% (inactive). Moreover, in assay [6] (H69AR cells + 2 uM doxorubicin), the differential viability (reversal) is -7.12% (inactive). Further, the inhibition in assay [7] was -1.32% (inactive); in assay [8], -1.31% (inactive).

With `Cc1ccc2oc(C(=O)Nc3c(C)n(C)n(-c4ccccc4)c3=O)c(C)c2c1`, the viability in assay [1] was 84.5%; in assay [3], 84.5% (inactive); in assay [4] it was 97.2% (inactive); in assay [5], 104% (inactive); in assay [6] (setting [9]), 83.6%; in assay [6] (setting [10]) it was 104%. The Her2 level in assay [2] is 102% (inactive). In assay [6] (H69AR cells + 2 uM doxorubicin), the differential viability (reversal) is 20.3% (inactive). For the same compound, the inhibition in assay [7] is -7.4% (inactive); in assay [8], -10.3% (inactive).

On to `COc1ccc(CN(C(=O)CNC(=O)c2ccco2)C(C(=O)NC2CCCC2)c2ccco2)cc1` (stereo not given), for which the viability in assay [1] is 91%; in assay [3], 91% (inactive); in assay [4], 103% (inactive); in assay [5], 95.4% (inactive); in assay [6] (setting [9]), 87.8%; in assay [6] (setting [10]), 95.4%. In addition, the Her2 level in assay [2] was 106% (inactive). The differential viability (reversal) in assay [6] (H69AR cells + 2 uM doxorubicin) is 7.6% (inactive). Besides, the inhibition in assay [7] is -0.39% (inactive); in assay [8], -5.48% (inactive).

Consider `COc1ccccc1N1CCN(C(=O)CSc2nc(-c3ccccc3)cc(=O)[nH]2)CC1`, for which the viability in assay [1] was 87.5%; in assay [3] it was 87.5% (inactive); in assay [4], 80.8% (inactive); in assay [5], 88.1% (inactive); in assay [6] (setting [9]), 89.8%; in assay [6] (setting [10]), 88.1%. The Her2 level in assay [2] was 124% (inactive). In addition, the differential viability (reversal) in assay [6] (H69AR cells + 2 uM doxorubicin) is -1.75% (inactive). The inhibition was -3.16% (inactive) in assay [7] and -6.83% (inactive) in assay [8].

The values above are taken from PubChem BioAssay.
